According to PubChem BioAssay:
Records with an inconclusive call do not appear.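 The calls were made as follows, unless noted: active = viability at or below 27.92% in each of two runs, the all-compound median minus 4 SD; inconclusive = no clear call, values can overlap the other calls; inactive = the rest.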

Key:
[1] = OD615 S. cerevisiae growth inhibition, permissive medium, pilot counter-assay, permissive growth control for S. cerevisiae lifespan shortening project (AID 705;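 active = growth inhibition above 25% in both replicates, a cutoff set 3 SD above the mean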); details: OD615, 24 h, at 10 µM, active compounds read high
Summary of the method: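 assay system = Saccharomyces cerevisiae strain carrying genetically modified DeaD replicative-lifespan system | medium = SC raffinose/galactose permissive medium | dosing = 10 µM single dose, 0.25% DMSO | schedule = 24 h compound exposure at 30 °C after 4 h pre-growth | measured by = OD at 615 nm | read-out basis = growth inhibition from lowered OD615 after 24 h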

[2] = Restrictive medium S. cerevisiae growth inhibition, OD615, pilot screen of yeast lifespan reduction project, restrictive growth control (AID 706;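 active = growth inhibition above a set limit, 3 SD over mean compound inhibition, in both replicates, cut at about 43% in these data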;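 also: modified DeaD lifespan yeast strain shifted to restrictive glucose medium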); details: OD615, 48 h, at 10 µM, active compounds read high
Summary of the method: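 Buffer or medium: CSMM-D glucose medium. Material: genetically modified Saccharomyces cerevisiae, DeaD replicative lifespan assay strain. Times: 48 h compound exposure at 30 °C. Measured by: optical density at 615 nm.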

[3] = viability gain of MRP-1-high H69AR cells under doxorubicin, pilot screen, MRP-1 activator project, CellTiter-Glo, duplicate (AID 807;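 active = viability increase at or above a cutoff of the median across tested compounds plus 3 SD, cut at about 8.5% in these data, passing the limit was not always enough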;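 also: compound pretreatment 18-22 h then 72 h combined with doxorubicin; 0% = doxorubicin alone and 100% = vehicle without doxorubicin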); details: H69AR viability with doxorubicin, CellTiter-Glo luminescence; at 10 µM; active compounds read high
[4] = growth suppression of beta-catenin knockout HCT116, pilot screen, human colon tumor cells (AID 823;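 active = cell viability at or below a set limit in both duplicate runs, the limit being the all-compound median minus 4 SD, cut at about 23% in these data, passing the limit was not always enough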;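 also: 0% = wells killed by 20 µM Hyamine and 100% = untreated DMSO cell wells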); details: CellTiter-Glo, 60 h, at 10 µM, active compounds read low
[5] = growth suppression of PTEN-deleted HCT116, pilot screen, cell-based, HCT116 clonal line, CellTiter-Glo (AID 824); details: 60 h, at 10 µM, active compounds read low;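 also: 0% = 20 µM Hyamine control and 100% = vehicle cell control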
[6] = inhibitors of the yeast RAM network, pilot screen, dse1pr::URA3 reporter, 5-FOA selection (AID 869;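 active = inhibition over a set limit, the all-compound mean plus 3 SD, in both replicate runs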;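 also: 0% = DMSO wells with no growth and 100% = 10 µM 1-NA-PP1 with full growth; RAM network block rescues cells from 5-FOA so hits raise OD615 growth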); details: S. cerevisiae dse1pr::URA3 5-FOA growth, OD615, 2 d; at 10 µM; active compounds read high; strain carries analog-sensitive mutant Cbk1 kinase
[7] = RAM signaling pathway blockade in yeast – S. cerevisiae, Pdr1DBD-CYC8 efflux-inhibited sensitized strain, primary screen (AID 1298;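 active = RAM network inhibition above 8.4% in each of two replicates, 3 SD over the compound average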;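 also: 0% = DMSO untreated cells without growth and 100% = 10 µM 1-NA-PP1 full growth; higher means more yeast growth rescued from 5-FOA killing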); details: S. cerevisiae cbk1-as DSE1-URA3 strain, 5-FOA growth OD615, 2 d; at 50 µM; active compounds read high

CN(CCCNC(=O)C1CCC(=O)N1Cc1ccc(F)cc1)c1ccccc1 (stereo not drawn)
inactive: growth inhibition [1] 4.99% | growth inhibition [2] -8.76% | viability increase [3] -1.51% | viability [4] 95.5% | viability [5] 90.5% | inhibition [6] 0.54% | RAM network inhibition [7] 0.72%

COCCSc1nc2c(c(=O)[nH]c(=O)n2C)n1CCC(C)C
inactive: growth inhibition [1] -19.7% | growth inhibition [2] -18.9% | viability increase [3] -1.88% | viability [4] 103% | viability [5] 97.3% | inhibition [6] 1.55% | RAM network inhibition [7] 2.8%

COc1ccccc1S(=O)(=O)Cc1ccc(C(=O)N2CCCC2)o1
inactive: growth inhibition [1] -3.58% | growth inhibition [2] -4.36% | viability increase [3] -1.51% | viability [4] 108% | viability [5] 101% | inhibition [6] 0.935% | RAM network inhibition [7] 0.94%

COC(=O)C1C(=O)c2c([nH]c(C(=O)OC3CCCCCC3)c2C)CC1C (stereo not drawn)
inactive: growth inhibition [1] 1.09% | growth inhibition [2] 2.59% | viability increase [3] -2.6% | viability [4] 102% | viability [5] 91.1% | inhibition [6] 1.3% | RAM network inhibition [7] 3.01%

Cc1ccc(C2CC(=O)NC(SCc3ccccc3)=C2C#N)o1 (stereo not drawn)
inactive: growth inhibition [1] -12.6% | growth inhibition [2] -9.71% | viability increase [3] -3.75% | viability [4] 85.7% | viability [5] 104% | inhibition [6] -0.825% | RAM network inhibition [7] 0.58%

COc1ccc2oc(C(=O)CCC(=O)O)c(N)c2c1
inactive: growth inhibition [1] -12.2% | growth inhibition [2] 8.27% | viability increase [3] -0.43% | viability [4] 93.3% | viability [5] 92.5% | inhibition [6] 1.98% | RAM network inhibition [7] 1.31%

O=C(c1cnn2c(C(F)(F)F)cc(-c3ccccc3)nc12)N1CCOCC1
inactive: growth inhibition [1] -14.6% | growth inhibition [2] -10% | viability increase [3] -2.81% | viability [4] 103% | viability [5] 99.8% | inhibition [6] 0.505% | RAM network inhibition [7] -1.1%

C=CCSC1=C(C#N)C(c2ccc(C(C)C)cc2)CC(=O)N1 (stereo not drawn)
inactive: growth inhibition [1] -11.6% | growth inhibition [2] 8.41% | viability increase [3] -1.41% | viability [4] 92.2% | viability [5] 96.3% | inhibition [6] 0.04% | RAM network inhibition [7] 5.66%

Cc1cccc(C)c1OCC(O)Cn1ccnc1C (stereo not drawn)
inactive: growth inhibition [1] 1.01% | growth inhibition [2] 0.215% | viability increase [3] -1.6% | viability [4] 81.1% | viability [5] 84.7% | inhibition [6] 1.08% | RAM network inhibition [7] -0.1%

CCc1ccc(C2CC(c3ccc(C)cc3)n3nc(N)nc3N2)cc1 (stereo not drawn)
inactive: growth inhibition [1] 5.21% | growth inhibition [2] 24.1% | viability increase [3] 0.11% | viability [4] 101% | viability [5] 107% | inhibition [6] 1.35% | RAM network inhibition [7] 8.9%

Cc1noc(C)c1S(=O)(=O)N(CC(=O)N1CCc2ccccc21)c1ccc(C(C)C)cc1
inactive: growth inhibition [1] -4.56% | growth inhibition [2] -7.38% | viability increase [3] -5.04% | viability [4] 86.7% | viability [5] 82.5% | inhibition [6] 1.3% | RAM network inhibition [7] 5.36%

COc1ccc(CCNC(=O)CCS(=O)(=O)c2cccc3nsnc23)cc1OC
inactive: growth inhibition [1] -10.1% | growth inhibition [2] -13.1% | viability increase [3] -2.17% | viability [4] 96.4% | viability [5] 97.5% | inhibition [6] 0.45% | RAM network inhibition [7] 3.1%

COC(=O)CN1C(=O)C(O)(CC(=O)c2cccc(Br)c2)c2ccccc21 (stereo not drawn)
inactive: growth inhibition [1] -6.81% | growth inhibition [2] -10.7% | viability increase [3] -4.39% | viability [4] 90.9% | viability [5] 86.9% | inhibition [6] 1.2% | RAM network inhibition [7] 2.42%

CCN(CC)C(=O)CCCOc1ccc(Cl)cc1Cl
inactive: growth inhibition [1] -2.5% | growth inhibition [2] -0.045% | viability increase [3] 0.07% | viability [4] 76.7% | viability [5] 83.9% | inhibition [6] -0.905% | RAM network inhibition [7] 0.45%

N#CCn1nnc(-c2ccc3c(c2)OCO3)n1
inactive: growth inhibition [1] -5.24% | growth inhibition [2] 3.03% | viability increase [3] 3.41% | viability [4] 98.5% | viability [5] 103% | inhibition [6] 0.46% | RAM network inhibition [7] 0.16%

O=C(Nc1ccncc1)c1ccccc1F
inactive: growth inhibition [1] -0.355% | growth inhibition [2] 0.36% | viability increase [3] -3.04% | viability [4] 94.3% | viability [5] 98% | inhibition [6] 1.06% | RAM network inhibition [7] 0.96%

COc1ccc(C2C(C(=O)Nc3ccc(F)cc3)=C(C)Nc3nc(CCCO)nn32)cc1 (stereo not drawn)
inactive: growth inhibition [1] -0.24% | growth inhibition [2] -1.29% | viability increase [3] -1.2% | viability [4] 96.6% | viability [5] 100% | inhibition [6] 0.24% | RAM network inhibition [7] 0.37%

O=C(Cn1cc2c(n1)CCCC2)NC1CCN(Cc2ccccc2)CC1
inactive: growth inhibition [1] 2.67% | growth inhibition [2] 5.09% | viability increase [3] -1.67% | viability [4] 87% | viability [5] 87% | inhibition [6] 0.965% | RAM network inhibition [7] -0.16%

O=C(c1ccccc1S(=O)(=O)NCc1ccccc1)N1CCCCC1
inactive: growth inhibition [1] -1.57% | growth inhibition [2] -5.03% | viability increase [3] -2.89% | viability [4] 98.6% | viability [5] 91% | inhibition [6] 1.01% | RAM network inhibition [7] 1.68%

COc1ccc(NC(=O)C(c2ccc(C)cc2)N(C)C(=O)c2cnccn2)cc1 (stereo not drawn)
inactive: growth inhibition [1] 1.81% | growth inhibition [2] 1.4% | viability increase [3] -1.03% | viability [4] 89.6% | viability [5] 95.6% | inhibition [6] -0.145% | RAM network inhibition [7] 0.06%

COc1ccc(S(=O)(=O)N2CCC(C(=O)N3CCOCC3)CC2)cc1OC
inactive: growth inhibition [1] -15.4% | growth inhibition [2] -6.63% | viability increase [3] -0.87% | viability [4] 91.5% | viability [5] 94.8% | inhibition [6] 0.825% | RAM network inhibition [7] 2.43%

Cc1ccc(OC(=O)CCC(=O)N2CCc3ccccc32)cc1
inactive: growth inhibition [1] -5.4% | growth inhibition [2] -2.35% | viability increase [3] -3.7% | viability [4] 89.6% | viability [5] 97.9% | inhibition [6] 2.2% | RAM network inhibition [7] 0.82%

COc1ccccc1OCc1nc(C#N)c(N2CC(C)CC(C)C2)o1 (stereo not drawn)
inactive: growth inhibition [1] -10.7% | growth inhibition [2] -24.8% | viability increase [3] -2.5% | viability [4] 71.7% | viability [5] 72.9% | inhibition [6] 1.48% | RAM network inhibition [7] 9.85%

CCSCCOC(=O)C1=C(C)NC(=O)NC1c1cccc(OC)c1OC (stereo not drawn)
inactive: growth inhibition [1] -15% | growth inhibition [2] -9.84% | viability increase [3] -1.39% | viability [4] 96.8% | viability [5] 96.9% | inhibition [6] 0.96% | RAM network inhibition [7] 0.63%
